Assay results: ChEMBL document CHEMBL2321674, “Design, synthesis and biological evaluation of sulfur-containing 1,1-bisphosphonic acids as antiparasitic agents” (Eur J Med Chem, 2013)

Experiments:
[1] = target: T1, Farnesyl diphosphate synthase (Trypanosoma cruzi, UniProt Q8WS26); assay: Inhibition of Trypanosoma cruzi farnesyl diphosphate synthase assessed as incorporation of [4-14C]IPP measured at 37 degC
T1 sequence (Q8WS26 whole entry): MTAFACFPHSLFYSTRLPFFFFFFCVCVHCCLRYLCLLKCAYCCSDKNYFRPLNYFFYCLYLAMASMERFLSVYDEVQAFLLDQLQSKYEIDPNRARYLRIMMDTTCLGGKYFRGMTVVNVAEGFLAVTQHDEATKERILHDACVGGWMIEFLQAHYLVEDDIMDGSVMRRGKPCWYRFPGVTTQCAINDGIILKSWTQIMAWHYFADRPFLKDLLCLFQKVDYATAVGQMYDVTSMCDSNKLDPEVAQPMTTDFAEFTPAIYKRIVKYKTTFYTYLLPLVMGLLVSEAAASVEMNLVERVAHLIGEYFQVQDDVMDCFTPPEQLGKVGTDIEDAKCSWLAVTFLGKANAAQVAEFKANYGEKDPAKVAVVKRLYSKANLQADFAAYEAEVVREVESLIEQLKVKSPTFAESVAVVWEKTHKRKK

Vero = assay: Cytotoxicity against african green monkey Vero cells assessed as cell viability at 25 uM; type: cell-based; settings: chlorocebus sabaeus
Toxoplasma gondii = assay: Antiparasitic activity against Toxoplasma gondii tachyzoite expressing red fluorescence protein assessed as growth inhibition by fluorescence plate reader; type: functional; settings: read-out: ED50 (the source's name)
Procedure, shortened: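 T. gondii tachyzoites expressing red fluorescent protein, filtered (3 μm) and needle-passed, inoculated at 10^4/well onto confluent hTerT monolayers in DMEM-HG with 1% FBS, 2 mM glutamine, 1 mM pyruvate, serial drug dilutions; 37 °C, 5% CO2, fluorescence read daily from bottom (ex 510/em 540 nm).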

Trypanosoma cruzi = assay: Antiparasitic activity against Trypanosoma cruzi amastigotes infected in gamma-irradiated vero cells assessed as growth inhibition measured after 3 days by fluorescence assay; type: functional; settings: light or radiation study, 72 h, read-out: ED50 (the source's name)
[2] = target: T2, Farnesyl diphosphate synthase (Toxoplasma gondii, UniProt Q197X6); assay: Inhibition of Toxoplasma gondii farnesyl diphosphate synthase assessed as incorporation of [4-14C]IPP measured at 37 degC
T2 sequence (Q197X6 whole entry): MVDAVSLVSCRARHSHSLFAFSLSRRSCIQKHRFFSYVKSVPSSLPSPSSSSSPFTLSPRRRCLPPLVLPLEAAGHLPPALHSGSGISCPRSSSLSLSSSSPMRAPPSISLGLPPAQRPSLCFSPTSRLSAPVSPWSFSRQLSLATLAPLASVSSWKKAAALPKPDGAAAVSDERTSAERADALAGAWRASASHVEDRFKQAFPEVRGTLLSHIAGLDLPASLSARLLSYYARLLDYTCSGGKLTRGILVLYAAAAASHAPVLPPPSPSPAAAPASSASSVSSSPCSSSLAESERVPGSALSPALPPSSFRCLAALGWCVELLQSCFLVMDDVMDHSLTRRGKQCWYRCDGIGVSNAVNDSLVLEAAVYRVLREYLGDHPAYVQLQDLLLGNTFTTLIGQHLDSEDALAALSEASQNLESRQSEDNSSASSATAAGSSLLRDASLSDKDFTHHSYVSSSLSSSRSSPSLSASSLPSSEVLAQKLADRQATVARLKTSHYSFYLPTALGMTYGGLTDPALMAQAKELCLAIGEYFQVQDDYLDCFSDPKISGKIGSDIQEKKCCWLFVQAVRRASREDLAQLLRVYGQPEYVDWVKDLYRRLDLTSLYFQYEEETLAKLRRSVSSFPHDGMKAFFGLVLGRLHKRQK

[3] = Cytotoxicity against hTerT cells assessed as growth inhibition measured at > 1000 uM after 3 to 4 days by Alamar Blue assay; type: cell-based; settings: human
Procedure, shortened: (§1)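 Non-irradiated confluent hTERT cells in phenol-red-free high-glucose DMEM with 10% Cosmic Calf Serum, washed, serial drug dilutions in quadruplicate, 35 °C, 7% CO2 for 3–4 days. AlamarBlue at 10% of culture volume, 6 h at 35 °C, absorbance at 570 and 600 nm. Percent growth inhibition = 100 minus percent reduction difference versus untreated control; DMSO as toxicity control.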

[4] = Cytotoxicity against hTerT cells assessed as growth inhibition measured at >= 500 uM after 3 to 4 days by Alamar Blue assay; type: cell-based; settings: human; procedure, shortened: as §1
[5] = Cytotoxicity against hTerT cells assessed as growth inhibition measured at > 200 uM after 3 to 4 days by Alamar Blue assay; type: cell-based; settings: human; procedure, shortened: as §1

SMILES	IC50 [1] [µM]	Activity (Vero)	EC50 (Toxoplasma gondii) [µM]	EC50 (Trypanosoma cruzi) [µM]	IC50 [2] [µM]	Activity [3]	Activity [4]	Activity [5]
CCCCCC(C)NCC(P(=O)(O)O)P(=O)(O)O (stereo not drawn)	> 10	Non-toxic	11.4	> 20	< 1			
CCCSCC(P(=O)(O)O)P(=O)(O)O	0.925	Non-toxic	> 10	> 20	0.066			
CCCCCCCCC[S+]([O-])CC(P(=O)(O)O)P(=O)(O)O (stereo not drawn)	> 10	Non-toxic	1.4	19.4	0.056	Non-toxic		
CCCCSCC(P(=O)(O)O)P(=O)(O)O	0.789	Non-toxic	> 10	> 20	0.048			
CCCCCS(=O)(=O)CC(P(=O)(O)O)P(=O)(O)O	> 10	Non-toxic	> 10	> 20	> 10			
CCCCCCCCCC[S+]([O-])CC(P(=O)(O)O)P(=O)(O)O (stereo not drawn)	> 10	Non-toxic	7.6	> 20	> 10			
CCCCCCCCCSCC(P(=O)(O)O)P(=O)(O)O	1.7	Non-toxic	1.2	12.8	0.025		Non-toxic	
CCCCCSCC(P(=O)(O)O)P(=O)(O)O	> 10	Non-toxic	> 10	> 20	0.11			
CCCCCCCCSCC(P(=O)(O)O)P(=O)(O)O	6.39	Non-toxic	2.6	15.8	0.024	Non-toxic		
CCCCCC[S+]([O-])CC(P(=O)(O)O)P(=O)(O)O (stereo not drawn)	> 10	Non-toxic	> 10	> 20	> 10			
CCCC[S+]([O-])CC(P(=O)(O)O)P(=O)(O)O (stereo not drawn)	> 10	Non-toxic	> 10	> 20	> 10			
O=P(O)(O)C(O)(Cc1cccnc1)P(=O)(O)O [RISEDRONIC ACID]			2.4	55				
CCCCCCC[S+]([O-])CC(P(=O)(O)O)P(=O)(O)O (stereo not drawn)	> 10	Non-toxic	5	> 20	0.009			
CCCCCCCSCC(P(=O)(O)O)P(=O)(O)O	> 10	Non-toxic	0.97	> 20	0.069			Non-toxic
CCCCCCSCC(P(=O)(O)O)P(=O)(O)O	> 10	Non-toxic	6.5	> 20	0.307			
CCCCC[S+]([O-])CC(P(=O)(O)O)P(=O)(O)O (stereo not drawn)	> 10	Non-toxic	> 10	> 20	> 10			
O=C(Cn1ccnc1[N+](=O)[O-])NCc1ccccc1 [BENZNIDAZOLE]				1.7				
CCCCCCCCCCSCC(P(=O)(O)O)P(=O)(O)O	0.097	Non-toxic	1.8	> 20	0.021			Non-toxic
CCSCC(P(=O)(O)O)P(=O)(O)O	0.627	Non-toxic	> 10	> 20	1.83			
CCCCCCCNCC(O)(P(=O)(O)O)P(=O)(O)O	> 10	Non-toxic	> 10	> 20	> 1			
CCCCCCCC[S+]([O-])CC(P(=O)(O)O)P(=O)(O)O (stereo not drawn)	> 10	Non-toxic	3	> 20	0.016			
CCCCCCCC[S+](C)CC(P(=O)(O)O)P(=O)(O)O.F[B-](F)(F)F (stereo not drawn)	0.04	Non-toxic	7	> 20	0.013			
